Compound activity deposited in PubChem BioAssay by Johns Hopkins Ion Channel Center.
TRPC6 act: mouse TRPC6 channel activation | B-score at 10 µM | actives 0.13% (n = 310,000) | AID 2550 | HEK293-TRPC6 membrane potential dye fluorescence; hits give high values;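 active means B-score of the integrated fluorescence ratio above library mean plus 3 SD, and starting fluorescence ratio within library mean plus 5 SD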;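 further: higher score means more depolarization so channel activation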
Target sequence (Q61143 whole entry, looked up): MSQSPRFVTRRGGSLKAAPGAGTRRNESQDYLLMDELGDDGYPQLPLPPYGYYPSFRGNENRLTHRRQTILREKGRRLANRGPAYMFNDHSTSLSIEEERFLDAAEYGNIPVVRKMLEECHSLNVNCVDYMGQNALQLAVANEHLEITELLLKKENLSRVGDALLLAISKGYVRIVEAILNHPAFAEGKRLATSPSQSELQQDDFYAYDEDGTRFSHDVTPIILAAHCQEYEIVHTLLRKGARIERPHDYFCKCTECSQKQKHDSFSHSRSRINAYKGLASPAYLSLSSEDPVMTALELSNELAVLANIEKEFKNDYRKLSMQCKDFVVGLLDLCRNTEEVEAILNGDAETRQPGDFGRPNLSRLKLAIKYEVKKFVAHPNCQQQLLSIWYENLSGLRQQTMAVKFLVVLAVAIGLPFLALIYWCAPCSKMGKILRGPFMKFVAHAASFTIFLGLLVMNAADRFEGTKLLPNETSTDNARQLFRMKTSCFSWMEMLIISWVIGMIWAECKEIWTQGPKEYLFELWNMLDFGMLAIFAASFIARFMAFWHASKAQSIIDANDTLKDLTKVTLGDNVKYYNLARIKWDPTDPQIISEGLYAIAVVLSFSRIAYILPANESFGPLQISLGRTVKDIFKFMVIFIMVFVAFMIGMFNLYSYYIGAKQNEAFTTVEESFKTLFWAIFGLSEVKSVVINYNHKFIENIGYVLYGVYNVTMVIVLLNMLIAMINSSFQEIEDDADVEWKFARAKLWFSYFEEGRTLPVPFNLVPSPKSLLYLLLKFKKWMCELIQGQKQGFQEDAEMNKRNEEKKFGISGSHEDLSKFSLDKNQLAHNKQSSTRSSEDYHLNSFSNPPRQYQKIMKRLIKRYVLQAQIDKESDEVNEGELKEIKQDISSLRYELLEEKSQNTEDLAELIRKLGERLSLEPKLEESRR
TRPC4 act: activators of mouse TRPC4 channel; Q9QUQ5; HEK293 TRPC4beta/mu-opioid, Fluo4 calcium fluorescence; hits give high values; B-score at 10 µM; actives 0.49% (n = 310,000); AID 2237;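 active means B-score above 5 SD of library B-scores, and initial fluorescence ratio not above library mean plus 5 SD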;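 further: positive B-score marks a calcium rise read as TRPC4 activation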
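Technique: kinetic Fluo4 calcium fluorescence; Test system: TRPC4beta and mu-opioid receptor HEK293 stable cells; Measure: B-scored integrated calcium fluorescence ratio; Benchmarks: low control buffer alone, high control maximal DAMGO; Schedule: 45 min room-temperature Fluo4 loading, 110 s read.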
TRPC6 inh: blocks the mouse TRPC6 cation channel. actives 1.1% (n = 310,000). HEK293-TRPC6, membrane potential dye, ACh-evoked depolarization; hits give low values. AID 2553. Q61143. B-score at 10 µM;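 active means B-score under library mean minus 3 SD, initial fluorescence not abnormally high, positive integrated signal ratio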;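 further: B-score derived from integrated fluorescence ratio over the kinetic read; more negative B-score means stronger inhibition of depolarization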
TRPC4 potent: allosteric potentiators of mouse TRPC4 channel. Q9QUQ5. B-score at 10 µM. HEK293 TRPC4beta/mu-opioid, DAMGO EC20, Fluo-4 Ca2+ flux; hits give high values. AID 2227. actives 0.42% (n = 310,000);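 active means B-score of calcium response area above 5 SD of library B-scores, with initial fluorescence ratio within 5 SD of library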;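 further: B-score of integrated fluorescence ratio over time as area under calcium response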
TRPC4 inh: blocks the mouse TRPC4 cation channel; Q9QUQ5; actives 0.39% (n = 300,000); HEK293 TRPC4beta/mu-opioid, DAMGO-evoked Fluo4 calcium flux; hits give low values; B-score at 10 µM; AID 2247;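 active means B-score over 3 SD under the library average, no early fluorescence shift, positive overall ratio signal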
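Assay system – HEK293 line stably carrying TRPC4beta and mu-opioid receptor · Doses – single dose · Detection – Fluo4 calcium-dye fluorescence, kinetic read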
TRPC4 sel inh 2: second selectivity test of TRPC6 inhibitors: effect on mouse TRPC4; shares compounds with TRPC6 inh; HEK293 TRPC4/MOR, membrane potential dye fluorescence; channel activated by saturating DAMGO dose; inhibition, % at 10 µM; actives 42% (n = 920);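 active means compounds whose fluorescence signal differed from control wells by over 3 SD, either direction, in both duplicate plates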
TRPC4 spec: tests whether TRPC6 inhibitors also affect mouse TRPC4; shares compounds with TRPC6 inh; HEK293 TRPC4/mu-opioid, membrane potential fluorescence; activity change, negative = inhibition, % at 10 µM; actives 61% (n = 920); AID 2777;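 active means rise or fall in signal beyond 3 SD of buffer-only wells in both replicate plates, either sign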;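 further: integrated kinetic ratio of fluorescence range over baseline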
HEK293 MPD ctr 2-1: parental HEK293 nonspecific activity of TRPC6 inhibitors, second screen. shares compounds with TRPC6 inh. parental HEK293 membrane potential dye fluorescence; maximal acetylcholine challenge after compound addition. signal change vs control, % at 10 µM. actives 31% (n = 920). AID 2779;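 active means membrane potential signal moving either way by over 3 SD of the maximum-effect control, in both duplicate plates, meaning non-specific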
HEK293 MPD ctr-1: counter-screen for TRPC6 inhibitors: effect in parental HEK293 cells | AID 2780 | membrane potential signal change, % at 10 µM | shares compounds with TRPC6 inh | actives 60% (n = 920) | parental HEK293 membrane potential dye fluorescence;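 active means membrane potential signal shifting up or down by more than 3 SD of buffer-only wells, on both duplicate plates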
HEK293 MPD ctr-2: counter-screen for TRPC6 modulators: effect in parental HEK293 cells | shares compounds with TRPC6 inh | AID 488924 | membrane potential signal change, % at 10 µM | actives 51% (n = 2,400) | membrane potential dye fluorescence;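 active means membrane potential signal moves up or down beyond 5 SD from buffer-only wells, on both duplicate plates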
HEK293 MPD ctr 2-2: parental HEK293 nonspecific activity of TRPC6 modulators, second screen; shares compounds with TRPC6 inh; membrane potential dye fluorescence; after compound, maximal acetylcholine stimulation; inhibition, % at 10 µM; actives 14% (n = 2,400); AID 488926;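 active means membrane potential signal drops by more than 5 SD from the mean control signal, in both duplicate plates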;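 further: plate controls were acetylcholine ECmax control wells for no effect and buffer only wells for full effect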
TRPC4/MOR mod: tests whether TRPC6 modulators also affect mouse TRPC4 | shares compounds with TRPC6 inh | HEK293 TRPC4/mu-opioid, membrane potential fluorescence | actives 69% (n = 2,400) | percent change from control (negative = decrease, positive = increase), % at 10 µM | AID 488927;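 active means membrane potential signal moved up or down beyond 5 SD of buffer control wells, in both duplicate plates, actives on both sides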;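 further: plate controls were assay buffer wells for no effect and DAMGO maximal-effect wells for full effect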
TRPC4/MOR inh 2: second check of whether TRPC6 modulators also affect mouse TRPC4; shares compounds with TRPC6 inh; actives 55% (n = 2,400); inhibition, % at 10 µM; HEK293 TRPC4/mu-opioid, membrane potential dye fluorescence; stimulated with maximal-effect DAMGO; AID 488928;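 active means drop in membrane potential signal beyond 5 SD of the control wells in both duplicate plates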;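 further: TRPC4 counter screen for TRPC6 hits run under conditions tuned for TRPC6 not TRPC4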
TRPC6 inh conf: confirmation of mouse TRPC6 inhibitors; shares compounds with TRPC6 inh; HEK293-TRPC6, membrane potential dye, ACh-evoked depolarization; inhibition, % at 10 µM; actives 43% (n = 3,300); AID 488960;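 active means fluorescence ratio falls more than 5 SD below the full-stimulation control mean, in both duplicate runs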;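 further: integrated fluorescence ratio of peak minus minimum over baseline after agonist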
TRPC6 act conf: confirmation of mouse TRPC6 activators; shares compounds with TRPC6 inh; HEK293-TRPC6 membrane potential dye fluorescence, FDSS; activation, % at 10 µM; actives 11% (n = 2,800);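 active means ratio signal rise beyond 5 SD above unstimulated control wells' mean, seen in both duplicate runs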;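 further: plate controls were buffer EC0 wells for no effect and acetylcholine ECmax response for full effect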
* marks the source's active call; other numbers are inactive results. Most compounds without a hit are left out; they make up all but 2.3% or so of the library.

Results for CCOc1cc(CNCCCN2CCOCC2)cc(Cl)c1OCC(=O)NC(C)(C)C ?
TRPC6 act: inactive; TRPC4 act: inactive; TRPC6 inh: inactive; TRPC4 potent: inactive; TRPC4 inh: inactive

Results for CN1CCN(C2Cc3cc(F)ccc3Sc3ccc(Cl)cc32)CC1 (stereo not given) ?
TRPC6 act: inactive; TRPC4 act: inactive; TRPC6 inh: -5.3*; TRPC4 potent: inactive; TRPC4 inh: inactive; HEK293 MPD ctr-2: inactive; HEK293 MPD ctr 2-2: inactive; TRPC4/MOR mod: 21%*; TRPC4/MOR inh 2: 47%*; TRPC6 inh conf: 48%*

Results for N#Cc1ccc(-c2nc3ccc(Br)cc3c(=O)n2O)cc1 ?
TRPC6 act: inactive; TRPC4 act: inactive; TRPC6 inh: inactive; TRPC4 potent: inactive; TRPC4 inh: inactive

How did COc1ccc(NC(=O)CSc2nc3ccccc3c(=O)n2CCCN2CCC(C)CC2)c(OC)c1 do in these assays?
TRPC6 act: inactive; TRPC4 act: inactive; TRPC6 inh: -9.2*; TRPC4 potent: inactive; TRPC4 inh: inactive; TRPC4 sel inh 2: 22%*; TRPC4 spec: inactive; HEK293 MPD ctr 2-1: inactive; HEK293 MPD ctr-1: 5.8%*; TRPC6 inh conf: 57%*; TRPC6 act conf: inactive

How did O=C(CN1C(=O)NC(Cc2c[nH]c3ccccc23)C1=O)NCC(F)(F)F (stereo not given) do in these assays?
TRPC6 act: inactive; TRPC4 act: inactive; TRPC6 inh: inactive; TRPC4 potent: inactive; TRPC4 inh: inactive

Results for O=C(O)c1cc(Br)ccc1NS(=O)(=O)c1cccc2nsnc12 ?
TRPC6 act: 13*; TRPC4 act: inactive; TRPC6 inh: inactive; TRPC4 potent: inactive; TRPC4 inh: inactive; HEK293 MPD ctr-2: inactive; HEK293 MPD ctr 2-2: inactive; TRPC4/MOR mod: 16%*; TRPC4/MOR inh 2: inactive; TRPC6 inh conf: inactive; TRPC6 act conf: 34%*

Results for CCCn1c(=O)c2ccccc2n2c(SCCOc3ccc(OC)cc3)nnc12 ?
TRPC6 act: inactive; TRPC4 act: inactive; TRPC6 inh: inactive; TRPC4 potent: inactive; TRPC4 inh: inactive

How did Cc1cc(C)n2[nH]c(=O)c(N=Nc3cccc(C(F)(F)F)c3)c2n1 do in these assays?
TRPC6 act: inactive; TRPC4 act: inactive; TRPC6 inh: inactive; TRPC4 potent: inactive; TRPC4 inh: inactive

How did O=c1c2c3c(sc2n2cnnc2n1-c1ccccc1)N(Cc1ccccc1)CCC3 do in these assays?
TRPC6 act: inactive; TRPC4 act: inactive; TRPC6 inh: -7*; TRPC4 potent: inactive; TRPC4 inh: inactive; TRPC4 sel inh 2: inactive; TRPC4 spec: -20%*; HEK293 MPD ctr 2-1: inactive; HEK293 MPD ctr-1: -271%*; TRPC6 inh conf: inactive; TRPC6 act conf: inactive

What do the screens show for `Cc1nnc(-c2ccc(Cl)cc2)nc1NCCN(C)C`?
TRPC6 act: inactive; TRPC4 act: inactive; TRPC6 inh: -5*; TRPC4 potent: inactive; TRPC4 inh: inactive; HEK293 MPD ctr-2: inactive; HEK293 MPD ctr 2-2: inactive; TRPC4/MOR mod: inactive; TRPC4/MOR inh 2: inactive; TRPC6 inh conf: inactive; TRPC6 act conf: inactive

Results for CC(CCc1ccccc1)NC(=O)Cn1cccc1C(=O)c1ccccc1 (stereo not given) ?
TRPC6 act: inactive; TRPC4 act: inactive; TRPC6 inh: inactive; TRPC4 potent: inactive; TRPC4 inh: inactive

Results for COC(=O)c1ccc(Oc2nc(C)cc(Oc3ccccc3)n2)cc1 ?
TRPC6 act: inactive; TRPC4 act: inactive; TRPC6 inh: -7.8*; TRPC4 potent: inactive; TRPC4 inh: inactive; TRPC4 sel inh 2: inactive; TRPC4 spec: 1.0%*; HEK293 MPD ctr 2-1: inactive; HEK293 MPD ctr-1: 1.6%*; TRPC6 inh conf: inactive; TRPC6 act conf: inactive

How did CC(C)c1nc(N2CCOCC2)c(C#N)c2c1CCCC2 do in these assays?
TRPC6 act: inactive; TRPC4 act: inactive; TRPC6 inh: -5.5*; TRPC4 potent: inactive; TRPC4 inh: inactive; HEK293 MPD ctr-2: inactive; HEK293 MPD ctr 2-2: inactive; TRPC4/MOR mod: 18%*; TRPC4/MOR inh 2: inactive; TRPC6 inh conf: inactive

Results for O=C(c1ccc([N+](=O)[O-])cc1)N(Cc1ccccc1)c1ccccn1 ?
TRPC6 act: inactive; TRPC4 act: inactive; TRPC6 inh: -5.7*; TRPC4 potent: inactive; TRPC4 inh: inactive; HEK293 MPD ctr-2: 144%*; HEK293 MPD ctr 2-2: inactive; TRPC4/MOR mod: 38%*; TRPC4/MOR inh 2: inactive; TRPC6 inh conf: inactive
